Experiments:
[1] = Biodistribution in CD1 mouse adrenal gland assessed per gram of wet tissue at 400 to 600 kBq, iv after 60 mins post-injection by gamma counting in presence of 1 mg/kg, ip sigma 1/sigma 2 receptor antagonist haloperidol treated before compound addition; format: organism-based; parameters: dose 1 mg/kg, route intravenous; conditions: in vivo, 1 h
In short: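 Blocking arm in fasted female CD-1 mice (n=5). […] Animals were killed at 60 min post-injection, and organs were weighed and γ-counted as % ID/g wet tissue. Percent change was taken against the 60 min control group, with two-tailed unpaired Student's t test.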

Blood = experiment: Biodistribution in CD1 mouse blood assessed per gram of wet tissue at 400 to 600 kBq, iv after 120 minspost-injection by gamma counting; format: ADME, organism-based; conditions: in vivo, 2 h
In short: (§1)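 Female CD-1 mice (~8-12 weeks, 20-28 g) were fasted 24 h with free water. Conscious mice got 400-600 kBq [¹⁸F] tracer in saline by tail vein. At 5, 30, 60 or 120 min (n=4-5 per time) they were anesthetized, blood and urine sampled, then killed by cervical dislocation. Organs were weighed and γ-counted, giving % ID/g wet tissue.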

Femur = experiment: Biodistribution in CD1 mouse femur assessed per gram of wet tissue at 400 to 600 kBq, iv after 60 mins post-injection by gamma counting; format: ADME, organism-based; conditions: in vivo, 1 h; in short: as §1
Spleen [2] = experiment: Biodistribution in CD1 mouse spleen assessed per gram of wet tissue at 400 to 600 kBq, iv after 60 mins post-injection by gamma counting in presence of 1 mg/kg, ip sigma 1/sigma 2 receptor antagonist haloperidol treated before compound addition; format: organism-based; parameters: route intravenous; conditions: in vivo, 1 h
In short: (§2)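 They were killed at 60 min pi, and organs were weighed and γ-counted as % ID/g wet tissue. Comparison with controls used Student's t test (independent, two-tailed).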

[3] = Ratio of drug level in cerebellum to plasma in CD1 mouse at 400 to 600 kBq, iv after 60 mins post-injection; format: ADME, organism-based
In short: (§3)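 Female CD-1 mice (~8-12 weeks, 20-28 g), fasted 24 h with free water; 400-600 kBq tracer in 200 μL saline by tail vein into conscious animals. Killed at set times pi (n=4-5 per time); blood and organs weighed, γ-counted, expressed as % ID/g wet tissue; ratio from cerebellum and plasma uptake.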

[4] = Ratio of drug level in cerebellum to plasma in CD1 mouse at 400 to 600 kBq, iv after 30 mins post-injection; format: ADME, organism-based; in short: as §3
Lung [5] = experiment: Biodistribution in CD1 mouse lung assessed per gram of wet tissue at 400 to 600 kBq, iv after 30 mins post-injection by gamma counting; format: ADME, organism-based; conditions: in vivo, 0.5 h
In short: (§4)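 Female CD-1 mice (~8-12 weeks, 20-28 g), habituated ≥48 h and fasted 24 h with water available. The [18F] tracer (>150 GBq/μmol at end of synthesis) was given in 200 μL saline into the tail vein of conscious animals. At each time point, n=4-5, mice were anaesthetised, blood and urine sampled, then killed by cervical dislocation. Organs were weighed and γ-counted, and values calculated as % ID/g wet tissue.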

Spleen [6] = experiment: Biodistribution in CD1 mouse spleen assessed per gram of wet tissue at 400 to 600 kBq, iv after 5 mins post-injection by gamma counting; format: ADME, organism-based; conditions: in vivo; in short: as §4
Intestine [7] = experiment: Biodistribution in CD1 mouse intestine assessed per gram of wet tissue at 400 to 600 kBq, iv after 5 mins post-injection by gamma counting; format: ADME, organism-based; conditions: in vivo; in short: as §1
Lung [8] = experiment: Biodistribution in CD1 mouse lung assessed per gram of wet tissue at 400 to 600 kBq, iv after 120 mins post-injection by gamma counting; format: ADME, organism-based; conditions: in vivo, 2 h; in short: as §4
Intestine [9] = experiment: Biodistribution in CD1 mouse intestine assessed per gram of wet tissue at 400 to 600 kBq, iv after 120 mins post-injection by gamma counting; format: ADME, organism-based; conditions: in vivo, 2 h; in short: as §1
Stomach [10] = experiment: Biodistribution in CD1 mouse stomach assessed per gram of wet tissue at 400 to 600 kBq, iv after 5 mins post-injection by gamma counting; format: ADME, organism-based; conditions: in vivo; in short: as §4
Mus musculus [11] = experiment: Plasma concentration in CD1 mouse assessed per gram of wet tissue at 400 to 600 kBq, iv after 60 mins post-injection by gamma counting in presence of 1 mg/kg, ip sigma 1/sigma 2 receptor antagonist haloperidol treated before compound addition; format: organism-based; parameters: route intravenous; conditions: in vivo, 1 h
In short: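 Female CD-1 mice, fasted 24 h. […] Blood sampled and mice killed at 60 min pi. Samples weighed, γ-counted, %ID/g calculated. Compared with controls by two-tailed independent Student's t test.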

Mus musculus [12] = experiment: Plasma concentration in CD1 mouse assessed per gram of wet tissue at 400 to 600 kBq, iv after 30 mins post-injection by gamma counting; format: ADME, organism-based; conditions: in vivo, 0.5 h
In short: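 Female CD-1 mice (~8-12 weeks, 20-28 g), fasted 24 h with free access to water. 400-600 kBq [18F] tracer in 200 μL saline given by tail vein to conscious mice. At 5, 30, 60 or 120 min pi (n=4-5 per time) mice anaesthetised, blood taken, then euthanised. Samples weighed, γ-counted, %ID/g wet tissue calculated.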

Lung [13] = experiment: Biodistribution in CD1 mouse lung assessed per gram of wet tissue at 400 to 600 kBq, iv after 60 mins post-injection by gamma counting in presence of 1 mg/kg, ip sigma 1/sigma 2 receptor antagonist haloperidol treated before compound addition; format: organism-based; parameters: route intravenous; conditions: in vivo, 1 h; in short: as §2
Muscle tissue = experiment: Biodistribution in CD1 mouse muscle assessed per gram of wet tissue at 400 to 600 kBq, iv after 60 mins post-injection by gamma counting; format: ADME, organism-based; conditions: in vivo, 1 h; in short: as §4
Lung [14] = experiment: Biodistribution in CD1 mouse lung assessed per gram of wet tissue at 400 to 600 kBq, iv after 5 mins post-injection by gamma counting; format: ADME, organism-based; conditions: in vivo; in short: as §4
[15] = Biodistribution in CD1 mouse gonad assessed per gram of wet tissue at 400 to 600 kBq, iv after 5 mins post-injection by gamma counting; format: ADME, organism-based; conditions: in vivo; in short: as §1
[16] = Biodistribution in CD1 mouse thymus assessed per gram of wet tissue at 400 to 600 kBq, iv after 5 mins post-injection by gamma counting; format: ADME, organism-based; conditions: in vivo; in short: as §4
Stomach [17] = experiment: Biodistribution in CD1 mouse stomach assessed per gram of wet tissue at 400 to 600 kBq, iv after 60 mins post-injection by gamma counting in presence of 1 mg/kg, ip sigma 1/sigma 2 receptor antagonist haloperidol treated before compound addition; format: organism-based; parameters: route intravenous; conditions: in vivo, 1 h; in short: as §2
[18] = Ratio of drug level in cerebellum to plasma in CD1 mouse at 400 to 600 kBq, iv after 60 mins post-injection in presence of 1 mg/kg, ip sigma 1/sigma 2 receptor antagonist haloperidol treated before compound addition; format: organism-based; parameters: route intravenous
In short: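 Killed 60 min pi; blood and cerebellum weighed, γ-counted as % ID/g wet tissue, ratio derived; Student's two-tailed t test versus untreated controls.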

Spleen [19] = experiment: Drug uptake in CD1 mouse spleen at 400 to 600 kBq, iv after 120 mins post-injection by gamma counting relative to initial uptake; format: ADME, organism-based; conditions: in vivo, 2 h
In short: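 Organ % ID/g was measured by γ-counting after tail-vein injection of 400-600 kBq [18F] tracer in saline to fasted female CD-1 mice (n=4-5 per time). The 120 min pi value is expressed relative to the initial (5 min pi) uptake.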

[20] = Biodistribution in CD1 mouse adrenal gland assessed per gram of wet tissue at 400 to 600 kBq, iv after 30 mins post-injection by gamma counting; format: ADME, organism-based; conditions: in vivo, 0.5 h; in short: as §1
Brain = experiment: Biodistribution in CD1 mouse brain assessed per gram of wet tissue at 400 to 600 kBq, iv after 30 mins post-injection by gamma counting; format: ADME, organism-based; conditions: in vivo, 0.5 h; in short: as §1

SMILES: [18F]CCCC1OC2(CCN(Cc3ccccc3)CC2)c2ccccc21 (centres undefined)
- Drug uptake [1]: 5.72 %ID
- Drug uptake (Blood): 0.48 %ID
- Drug uptake (Femur): 3.48 %ID
- Drug uptake (Spleen [2]): 1.89 %ID
- Kp at 1 h [3]: 5.75
- Kp at 0.5 h [4]: 3.86
- Drug uptake (Lung [5]): 7.01 %ID
- Drug uptake (Spleen [6]): 4.51 %ID
- Drug uptake (Intestine [7]): 4.35 %ID
- Drug uptake (Lung [8]): 3.37 %ID
- Drug uptake (Intestine [9]): 9.03 %ID
- Drug uptake (Stomach [10]): 3.39 %ID
- Drug uptake (Mus musculus [11]): 0.63 %ID
- Drug uptake (Mus musculus [12]): 0.96 %ID
- Drug uptake (Lung [13]): 2.11 %ID
- Drug uptake (Muscle tissue): 0.97 %ID
- Drug uptake (Lung [14]): 16.2 %ID
- Drug uptake [15]: 3.4 %ID
- Drug uptake [16]: 3.98 %ID
- Drug uptake (Stomach [17]): 5.88 %ID
- Kp at 1 h [18]: 1
- Drug uptake (Spleen [19]): > 70%
- Drug uptake [20]: 7.63 %ID
- Drug uptake (Brain): 3.18 %ID

— ChEMBL document CHEMBL1154191, “Evaluation of spirocyclic 3-(3-fluoropropyl)-2-benzofurans as sigma1 receptor ligands for neuroimaging with positron emission tomography” (J Med Chem, 2009)
